A short description of assay [1]: reduced viability of SK-BR-3 breast cancer cells – cell-based, 24 h, human, pilot screen (AID 572;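 active = viability at or below 10% of carrier control in both of two separate runs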;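 note: compound exposure lasted between 18 and 24 h rather than exactly 24 h; 100% = carrier-treated control wells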). The settings on record: SK-BR-3 viability, CellTiter-Glo luminescence, at 10 µM, stronger effect = lower value. Background: In ATP-based viability assays light output follows the ATP content of the culture.
Assay [2] can be described thus: HUVEC growth inhibition – cell-based, human, primary screen (AID 575;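 active = viability at or below 30% in both replicate assays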;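 note: 100% = median of untreated cell wells with 0.1% DMSO on each plate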). The settings on record: HUVEC proliferation, CellTiter-Glo luminescence, 72 h; at 10 µM; stronger effect = lower value. A digest of the protocol: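 Test system: primary human umbilical vein endothelial cells. Quantity: 1250 cells/well. Compound: single 10 µM dose, 0.1% DMSO, from 5x medium stock. Timing: 72 h treatment at 37 °C. Detection: ATP-based CellTiter-Glo luminescent read. Benchmarks: vehicle and MePR control wells. Format: 384-well plates coated with collagen.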

A short description of assay [3]: H69AR cell proliferation blockers – human, duplicate replicates, primary screen (AID 580;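 active = viability at or under a set limit in both replicates, limit being median viability minus 3 SD, cut at about 48% in these data, passing the limit was not always enough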;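 note: 100% = mean luminescence of untreated wells and 0% = no signal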). The settings on record: H69AR lung tumor cells viability, ATP luminescence, 72 h; at 10 µM; stronger effect = lower value.
Assay [4] in a line: MRP1 drug-resistance reversers in H69AR cells – cell-based, doxorubicin co-treatment, pilot screen (AID 601). The settings on record: CellTiter-Glo, 72 h, at 10 µM; for differential viability (reversal): stronger effect = higher value.
The nature of assay [5]: yeast transport mutant growth inhibition pilot in 384-well plates, post-Golgi transport modulator project (AID 636; in the data active = inhibition above about 31%). Conditions: absorbance 615 nm, about 18 h, stronger effect = higher value.
The nature of assay [6]: growth suppression of yeast trafficking mutant, preliminary HTS, modulators of trafficking downstream of Golgi apparatus project, 1536-format plate, OD 615 nm (AID 637; in the data active = inhibition above about 30%). The settings on record: yeast transport mutant growth, absorbance 615 nm, 18 h; stronger effect = higher value.
Setting [7] is: H69AR cells + 2 uM doxorubicin, measured here: viability with 2 uM doxorubicin, stronger effect = lower value.
Where [8] appears, read: H69AR cells, compound alone cytotoxicity.

“And” between values parts separate entries of the source, which are not always exact repeats. Identical values can stand only once. The source made the active and inactive calls.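 Rule for the calls, unless noted: active = viability loss from added drug above about 55%, and viability with drug at most 40%, in both replicates (limit read from the data, passing the limit was not always enough); inconclusive = both conditions met in only one replicate; inactive = neither replicate meets both conditions.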

With `CC(=O)O[C@H]1C[C@@H]2CC[C@@H]3[C@H](CC[C@@]4(C)[C@H]3C[C@H]([N+]3(C)CCCCC3)[C@@H]4OC(C)=O)[C@@]2(C)C[C@@H]1[N+]1(C)CCCCC1`, the viability (usually a read-out of living cells in per cent, often relative to untreated cells) in assay [1] is 111% (inactive); in assay [2] it was 88.4% (inactive); in assay [3], 94.5% (inactive); in assay [4] (setting [7]), 99.3%; in assay [4] (setting [8]) it was 94.5%. Also, the differential viability (reversal) in assay [4] (H69AR cells + 2 uM doxorubicin) is -4.76% (inactive). Also, the inhibition (usually the relative decrease from the control value, in per cent) in assay [5] is 1.04% (inactive); in assay [6], 12.7% (inactive).
For the molecule `COc1cc(NC2c3ccccc3C(=O)N2c2ccc(C)cn2)cc(OC)c1OC` (stereo not drawn), the viability in assay [1] was 90.5% (inactive); in assay [2], 85.5% (inactive); in assay [3] it was 88.7% (inactive); in assay [4] (setting [7]), 85%; in assay [4] (setting [8]), 88.7%. For the same molecule, the differential viability (reversal) in assay [4] (H69AR cells + 2 uM doxorubicin) was 3.73% (inactive). The inhibition in assay [5] was -1.41% (inactive); in assay [6], 1.17% (inactive).
As for `O=C(NC1CCCCCCC1)C1CCN(c2nc3ccccc3o2)CC1`, the viability in assay [1] is 106% (inactive); in assay [2] it was 85.7% (inactive); in assay [3], 92.2% (inactive); in assay [4] (setting [7]), 94.7%; in assay [4] (setting [8]), 92.2%. Besides, the differential viability (reversal) in assay [4] (H69AR cells + 2 uM doxorubicin) is -2.57% (inactive). Also, the inhibition in assay [5] was 7.2% (inactive); in assay [6], 1.09% (inactive).
Regarding `COc1cccc(C(=O)NC2=NCCS2)c1`, the viability in assay [1] was 109% (inactive); in assay [2], 100% (inactive); in assay [3], 96.7% (inactive); in assay [4] (setting [7]) it was 84.6%; in assay [4] (setting [8]), 96.7%. Further, the differential viability (reversal) in assay [4] (H69AR cells + 2 uM doxorubicin) is 12.1% (inactive). Besides, the inhibition in assay [5] is -4.11% (inactive); in assay [6] it was 0.32% (inactive).
As to `Nc1nc(Cl)nc2c1ncn2[C@H]1C[C@H](O)[C@@H](CO)O1`, the viability was 116% (inactive) and 105% (inactive) in assay [1]; 67% (inactive) and 36.3% (inactive) in assay [2]; 93.8% (inactive) in assay [3]; 103% and 81.2% in assay [4] (setting [7]); 93.8% and 49.4% in assay [4] (setting [8]). Moreover, the differential viability (reversal) in assay [4] (H69AR cells + 2 uM doxorubicin) was -9.28% (inactive) and -31.8% (inactive). Further, the inhibition in assay [5] is 2.34% (inactive) and 0.52% (inactive); in assay [6], 1% (inactive) and -1% (inactive).
For the molecule `COc1ccc(NC(=O)N2CCN(c3nc(-c4cccc(OC)c4)cs3)CC2)cc1`, the viability was 94% (inactive) in assay [1]; 49.3% (inactive) in assay [2]; 82.8% (inactive) in assay [3]; 86.8% in assay [4] (setting [7]); 82.8% in assay [4] (setting [8]). Also, the differential viability (reversal) in assay [4] (H69AR cells + 2 uM doxorubicin) is -4.01% (inactive). In addition, the inhibition in assay [5] is -9.59% (inactive); in assay [6], -4.52% (inactive).
In the case of `Oc1c(I)cc(I)c2cccnc12`, the viability is 61% (inactive) in assay [1]; 71.3% (inactive) in assay [2]; 84.6% (inactive) in assay [3]; 90.9% in assay [4] (setting [7]); 84.6% in assay [4] (setting [8]). For the same molecule, in assay [4] (H69AR cells + 2 uM doxorubicin), the differential viability (reversal) was -6.25% (inactive). The inhibition in assay [5] was -2.73% (inactive); in assay [6], 1% (inactive).
On to `Cc1ccc2[nH]c3c(=O)n(CCCN4CCN(C)CC4)cnc3c2c1`, for which the viability in assay [1] was 115% (inactive); in assay [2], 99.9% (inactive); in assay [3], 95.5% (inactive); in assay [4] (setting [7]), 93.2%; in assay [4] (setting [8]), 95.5%. The differential viability (reversal) in assay [4] (H69AR cells + 2 uM doxorubicin) is 2.28% (inactive). The figures for the inhibition in assay [5] and in assay [6] were -4.67% (inactive) and 0% (inactive), respectively.
Turning to `Cc1cc(C)nc(N(C#N)CC(=O)N2CCC(C(N)=O)CC2)n1`, the viability in assay [1] was 104% (inactive); in assay [2], 85.9% (inactive); in assay [3], 98.6% (inactive); in assay [4] (setting [7]), 94.5%; in assay [4] (setting [8]) it was 98.6%. For the same molecule, the differential viability (reversal) in assay [4] (H69AR cells + 2 uM doxorubicin) was 4.1% (inactive). Also, the inhibition in assay [5] is -7.95% (inactive); in assay [6], 1.45% (inactive).
As for `COc1ccc(NC(=O)c2oc3ccccc3c2NC(=O)c2ccco2)cc1`, the viability in assay [1] is 90% (inactive); in assay [2], 88.8% (inactive); in assay [3], 78.4% (inactive); in assay [4] (setting [7]), 78.8%; in assay [4] (setting [8]), 78.4%. Further, the differential viability (reversal) in assay [4] (H69AR cells + 2 uM doxorubicin) was -0.385% (inactive). For the same molecule, the inhibition was -4.59% (inactive) in assay [5] and -4.92% (inactive) in assay [6].
Take `CCN(CC)CCCNc1oc(-c2cccc(Cl)c2)nc1C#N`: the viability in assay [1] is 113% (inactive); in assay [2], 74.7% (inactive); in assay [3], 76.6% (inactive); in assay [4] (setting [7]) it was 77%; in assay [4] (setting [8]), 76.6%. The differential viability (reversal) in assay [4] (H69AR cells + 2 uM doxorubicin) was -0.39% (inactive). Also, the inhibition in assay [5] is -4.55% (inactive); in assay [6], -0.67% (inactive).
For `Cc1ccc(NC(=O)CSc2nnc(-c3ccc(S(=O)(=O)N4CCOCC4)cc3)n2C)cc1`, the viability in assay [1] was 102% (inactive); in assay [2], 104% (inactive); in assay [3] it was 98.4% (inactive); in assay [4] (setting [7]) it was 94.6%; in assay [4] (setting [8]) it was 98.4%. Further, the differential viability (reversal) in assay [4] (H69AR cells + 2 uM doxorubicin) was 3.83% (inactive). In addition, the inhibition in assay [5] is -3.33% (inactive); in assay [6], -1.64% (inactive).
`CC(C)C(=O)N1CCN(c2nc(-c3ccccc3)c3c(c2C#N)CCCC3)CC1`: the viability was 103% (inactive) in assay [1]; 74.5% (inactive) in assay [2]; 89.2% (inactive) in assay [3]; 77.7% in assay [4] (setting [7]); 89.2% in assay [4] (setting [8]). In assay [4] (H69AR cells + 2 uM doxorubicin), the differential viability (reversal) was 11.5% (inactive). Also, the results for the inhibition in assay [5] and in assay [6] were 8.51% (inactive) and 5.09% (inactive), respectively.
With `Cc1nc2ccc(S(=O)(=O)NCC(=O)N(C)Cc3ccco3)cc2s1`, the viability in assay [1] is 109% (inactive); in assay [2] it was 95.6% (inactive); in assay [3], 91.6% (inactive); in assay [4] (setting [7]), 82.3%; in assay [4] (setting [8]), 91.6%. Further, in assay [4] (H69AR cells + 2 uM doxorubicin), the differential viability (reversal) is 9.31% (inactive). In addition, the inhibition in assay [5] is -0.91% (inactive); in assay [6], 3.93% (inactive).
On to `COc1ccccc1C(=O)NCC(=O)Nc1ccccc1`, for which the viability is 104% (inactive) in assay [1]; 98.2% (inactive) in assay [2]; 98.5% (inactive) in assay [3]; 100% in assay [4] (setting [7]); 98.5% in assay [4] (setting [8]). Moreover, the differential viability (reversal) in assay [4] (H69AR cells + 2 uM doxorubicin) was -1.45% (inactive). Further, the values for the inhibition in assay [5] and in assay [6] were -8.08% (inactive) and 2.91% (inactive), respectively.
Turning to `COc1ccc(C2=CC(=O)OC3(CCCCC3)O2)cc1`, the viability in assay [1] is 97% (inactive); in assay [2] it was 93.2% (inactive); in assay [3] it was 56.5% (inactive); in assay [4] (setting [7]), 85.3%; in assay [4] (setting [8]) it was 56.5%. For the same molecule, the differential viability (reversal) in assay [4] (H69AR cells + 2 uM doxorubicin) was -28.8% (inactive). For the same molecule, the results for the inhibition in assay [5] and in assay [6] were -9.18% (inactive) and 7.42% (inactive), respectively.
